In ChEMBL document CHEMBL1629654, “Breakthrough Aspergillus fumigatus and Candida albicans double infection during caspofungin treatment: laboratory characteristics and implication for susceptibility testing” (2009):
In brackets after ≈: the same amount, converted by molar mass. Activity calls are given as the source filed them. No cut-off for these calls is given here.

Assays:
Candida albicans [1] = test: Antimicrobial activity against Candida albicans isolate S at 5 ug/ml grown on Muller-Hinton agar medium after 24 hrs by disk diffusion method; assay type: functional
How it was run: (§1)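 Disk diffusion on 90-mm RPMI 1640 with 2% glucose agar or on Mueller-Hinton agar. Plates were swabbed in three directions with a yeast suspension of 1–5 × 10^6 cells/ml. Paper disks (6 mm) held 1, 5 or 25 µg drug. Zone diameters were read at 24 and 48 h; values are means of two experiments.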

Pichia kudriavzevii [2] = test: Antimicrobial activity against Candida krusei after 48 hrs by 80% endpoint M27-A2 method; assay type: functional
Nakaseomyces glabratus [3] = test: Antimicrobial activity against Candida glabrata after 48 hrs
Candida albicans [4] = test: Antimicrobial activity against Candida albicans isolate R at 5 ug/ml grown on Muller-Hinton agar medium after 48 hrs by disk diffusion method; assay type: functional; how it was run: as §1
Clavispora lusitaniae [5] = test: Antimicrobial activity against Candida lusitaniae after 48 hrs by NCCLS microdilution method; assay type: functional
Kluyveromyces marxianus = test: Antimicrobial activity against Candida kefyr after 24 hrs by M27-A3 method; assay type: functional
Clavispora lusitaniae [6] = test: Antimicrobial activity against Candida lusitaniae after 24 hrs by M27-A3 method; assay type: functional
Candida albicans [7] = test: Antimicrobial activity against Candida albicans obtained from tracheal suction of patient 5 days after admission by EUCAST microdilution method; assay type: functional; conditions: Trachea, 120 h
How it was run: (§2)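 EUCAST broth microdilution, plates read spectrophotometrically at 490 nm. MIC is the lowest dilution giving 50% growth inhibition. C. krusei […] control included in each run.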

Candida parapsilosis = test: Antimicrobial activity against Candida parapsilosis after 48 hrs by 50% endpoint M27-A2 method; assay type: functional; conditions: Lodderomyces parapsilosis
Candida albicans [8] = test: Antimicrobial activity against Candida albicans isolate R obtained from urine of patient 38 days after admission by Etest; assay type: functional
How it was run: (§3)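 Etest on RPMI 1640 agar with 2% glucose, performed according to the manufacturer's recommendations.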

Nakaseomyces glabratus [9] = test: Antimicrobial activity against Candida glabrata after 48 hrs by NCCLS microdilution method; assay type: functional
Candida tropicalis [10] = test: Antimicrobial activity against Candida tropicalis after 48 hrs
Pichia kudriavzevii [11] = test: Antimicrobial activity against Candida krusei after 48 hrs
Candida tropicalis [12] = test: Antimicrobial activity against Candida tropicalis after 48 hrs by NCCLS microdilution method; assay type: functional
Candida albicans [13] = test: Antimicrobial activity against Candida albicans after 48 hrs by 50% endpoint M27-A2 method; assay type: functional
Candida albicans [14] = test: Antimicrobial activity against Candida albicans obtained from urine of patient 21 days after admission by EUCAST microdilution method; assay type: functional; conditions: 504 h; how it was run: as §2
Candida albicans [15] = test: Antimicrobial activity against Candida albicans isolate S at 25 ug/ml grown on RPMI 1640 medium after 48 hrs by disk diffusion method; assay type: functional; how it was run: as §1
Candida albicans [16] = test: Antimicrobial activity against Candida albicans isolate R at 5 ug/ml grown on RPMI 1640 medium after 48 hrs by disk diffusion method; assay type: functional; how it was run: as §1
Debaryomyces hansenii = test: Antimicrobial activity against Candida famata after 48 hrs by M27-A method
Candida albicans [17] = test: Antimicrobial activity against Candida albicans isolate R after 48 hrs by microdilution method; assay type: functional
How it was run: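 Broth microdilution in microtiter plates, read spectrophotometrically at 490 nm. MIC taken as the lowest drug dilution giving 50% growth inhibition. C. krusei […] run as control in each run. Read at 24 h and 48 h; trailing growth noted at 48 h.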

Candida albicans [18] = test: Antimicrobial activity against Candida albicans isolate S at 1 ug/ml grown on Muller-Hinton agar medium after 24 hrs by disk diffusion method; assay type: functional; how it was run: as §1
Candida albicans [19] = test: Antimicrobial activity against Candida albicans after 48 hrs
Candida albicans [20] = test: Antimicrobial activity against Candida albicans isolate S at 25 ug/ml grown on RPMI 1640 medium after 24 hrs by disk diffusion method; assay type: functional; how it was run: as §1
Candida albicans [21] = test: Antimicrobial activity against Candida albicans isolate C at 0.5 ug/ml after 48 hrs by agar dilution method; assay type: functional, organism-based
How it was run: (§4)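 Sabouraud agar wells contained caspofungin 0, 0.5, 1 or 2 µg/ml, or anidulafungin 0, 0.003, 0.125 or 0.5 µg/ml. Isolates were subcultured 2 days on CHROMagar. Suspensions of 1–5 × 10^6 CFU/ml in sterile water were diluted 1,500-fold, and 5 µl (about 3–15 cells) was spread per well. Growth was scored.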

Candida albicans [22] = test: Antimicrobial activity against Candida albicans after 48 hrs by broth microdilution method; assay type: functional
Candida tropicalis [23] = test: Antimicrobial activity against Candida tropicalis after 48 hrs by broth microdilution method; assay type: functional
Nakaseomyces glabratus [24] = test: Antimicrobial activity against Candida glabrata after 48 hrs by 80% endpoint M27-A2 method; assay type: functional
Candida tropicalis [25] = test: Antimicrobial activity against Candida tropicalis after 24 hrs by M27-A3 method; assay type: functional
Nakaseomyces glabratus [26] = test: Antimicrobial activity against Candida glabrata after 24 hrs by M27-A3 method; assay type: functional
Candida albicans [27] = test: Antimicrobial activity against Candida albicans isolate C after 48 hrs by Etest; assay type: functional
How it was run: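 Etest on RPMI 1640 agar with 2% glucose, run per the manufacturer's instructions. Index and control clinical blood isolates were tested in parallel.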

Candida albicans [28] = test: Antimicrobial activity against Candida albicans obtained from tracheal suction of patient 24 days after admission by EUCAST microdilution method; assay type: functional; conditions: Trachea, 576 h; how it was run: as §2
Clavispora lusitaniae [29] = test: Antimicrobial activity against Candida lusitaniae after 48 hrs by 80% endpoint M27-A method
Nakaseomyces glabratus [30] = test: Antimicrobial activity against Candida glabrata after 48 hrs by 50% endpoint M27-A2 method; assay type: functional
Candida albicans [31] = test: Antimicrobial activity against Candida albicans isolate S at 25 ug/ml grown on Muller-Hinton agar medium after 24 hrs by disk diffusion method; assay type: functional; how it was run: as §1
Candida albicans [32] = test: Antimicrobial activity against Candida albicans isolate R at 0.5 ug/ml after 48 hrs by agar dilution method; assay type: functional, organism-based; how it was run: as §4
Candida albicans [33] = test: Antimicrobial activity against Candida albicans isolate R after 48 hrs by Etest; assay type: functional; how it was run: as §3
Candida albicans [34] = test: Antimicrobial activity against Candida albicans isolate R at 2 ug/ml after 48 hrs by agar dilution method; assay type: functional, organism-based
How it was run: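 Agar dilution on Sabouraud agar with caspofungin at 0, 0.5, 1 and 2 per ml. Isolates were subcultured 2 days on CHROMagar. Suspensions of 1×10^6 to 5×10^6 CFU/ml in sterile water were diluted 1,500-fold, and approximately 3 to 15 cells were spread per agar surface. Growth or no growth was scored, with repeated testing.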

Candida albicans [35] = test: Antimicrobial activity against Candida albicans obtained from wound of patient 20 days after admission by EUCAST microdilution method; assay type: functional; conditions: 480 h; how it was run: as §2
[36] = test system: Meyerozyma guilliermondii; test: Antimicrobial activity against Candida guilliermondii after 48 hrs by 50% endpoint M27-A2 method; assay type: functional
Candida albicans [37] = test: Antimicrobial activity against Candida albicans isolate C after 48 hrs by EUCAST microdilution method; assay type: functional; how it was run: as §2
Candida albicans [38] = test: Antimicrobial activity against Candida albicans isolate S at 5 ug/ml grown on RPMI 1640 medium after 24 hrs by disk diffusion method; assay type: functional; how it was run: as §1
Candida albicans [39] = test: Antimicrobial activity against Candida albicans isolate S at 5 ug/ml grown on Muller-Hinton agar medium after 48 hrs by disk diffusion method; assay type: functional; how it was run: as §1
Candida albicans [40] = test: Antimicrobial activity against Candida albicans obtained from hemodialysis catheter tip 35 days after admission by Etest; assay type: functional; how it was run: as §3

In the case of CC[C@H](C)C[C@H](C)CCCCCCCCC(=O)N[C@H]1C[C@@H](O)[C@@H](NCCN)NC(=O)[C@@H]2[C@@H](O)CCN2C(=O)[C@H]([C@H](O)CCN)NC(=O)[C@H]([C@H](O)[C@@H](O)c2ccc(O)cc2)NC(=O)[C@@H]2C[C@@H](O)CN2C(=O)[C@H]([C@@H](C)O)NC1=O [CASPOFUNGIN], the “inhibition zone (IZ)” value (Candida albicans [1]) is reported as 19.2 mm, the MIC90 (Pichia kudriavzevii [2]) is reported as 2 µg/mL (≈ 1.83 µM) and the MIC90 (Nakaseomyces glabratus [3]) is reported as 0.25 µg/mL (≈ 0.229 µM). The “inhibition zone (IZ)” value (Candida albicans [4]) was 8.8 mm, the MIC90 (Clavispora lusitaniae [5]) was 2 µg/mL (≈ 1.83 µM) and the MIC90 (Kluyveromyces marxianus) was 0.015 µg/mL (≈ 0.0137 µM). It also gave an MIC90 (Clavispora lusitaniae [6]) of 0.25 µg/mL (≈ 0.229 µM), an MIC (Candida albicans [7]) of 0.25 µg/mL (≈ 0.229 µM) and an MIC90 (Candida parapsilosis) of 2 µg/mL (≈ 1.83 µM). The MIC (Candida albicans [8]) was over 32 µg/mL, the MIC90 (Nakaseomyces glabratus [9]) was 1 µg/mL (≈ 0.915 µM) and the MIC90 (Candida tropicalis [10]) was 0.5 µg/mL (≈ 0.457 µM). The MIC90 (Pichia kudriavzevii [11]) was 1 µg/mL (≈ 0.915 µM), the MIC90 (Candida tropicalis [12]) was 0.5 µg/mL (≈ 0.457 µM) and the MIC90 (Candida albicans [13]) was 0.5 µg/mL (≈ 0.457 µM). For the same molecule, the MIC (Candida albicans [14]) was 1 µg/mL (≈ 0.915 µM), the “inhibition zone (IZ)” value (Candida albicans [15]) was 26.4 mm and the “inhibition zone (IZ)” value (Candida albicans [16]) was 6.2 mm. For the same molecule, the MIC90 (Debaryomyces hansenii) was over 8 µg/mL, the MIC (Candida albicans [17]) was 1 µg/mL (≈ 0.915 µM) and the “inhibition zone (IZ)” value (Candida albicans [18]) was 12.1 mm. The MIC90 (Candida albicans [19]) was 0.25 µg/mL (≈ 0.229 µM), the “inhibition zone (IZ)” value (Candida albicans [20]) was 25.3 mm and the “growth inhibition (GI)” value (Candida albicans [21]) was “Active”. The MIC90 (Candida albicans [22]) was 0.25 µg/mL (≈ 0.229 µM), the MIC90 (Candida tropicalis [23]) was 0.25 µg/mL (≈ 0.229 µM) and the MIC90 (Nakaseomyces glabratus [24]) was 1 µg/mL (≈ 0.915 µM). It also gave an MIC90 (Candida tropicalis [25]) of 0.06 µg/mL (≈ 0.0549 µM), an MIC90 (Nakaseomyces glabratus [26]) of 0.06 µg/mL (≈ 0.0549 µM) and an MIC (Candida albicans [27]) of 0.06 µg/mL (≈ 0.0549 µM). The MIC (Candida albicans [28]) was 0.25 µg/mL (≈ 0.229 µM), the MIC90 (Clavispora lusitaniae [29]) was 1 µg/mL (≈ 0.915 µM) and the MIC90 (Nakaseomyces glabratus [30]) was 1 µg/mL (≈ 0.915 µM). The “inhibition zone (IZ)” value (Candida albicans [31]) was 23.3 mm, the “growth inhibition (GI)” value (Candida albicans [32]) was “inactive” and the MIC (Candida albicans [33]) was over 32 µg/mL. For the same molecule, the “growth inhibition (GI)” value (Candida albicans [34]) was “inactive”, the MIC (Candida albicans [35]) was 0.5 µg/mL (≈ 0.457 µM) and the MIC90 [36] was 1 µg/mL (≈ 0.915 µM). The MIC (Candida albicans [37]) was at most 0.06 µg/mL, the “inhibition zone (IZ)” value (Candida albicans [38]) was 20.6 mm and the “inhibition zone (IZ)” value (Candida albicans [39]) was 20.4 mm. The MIC (Candida albicans [40]) was 32 µg/mL (≈ 29.3 µM).
